Results taken from ChEMBL document CHEMBL3108710, “Discovery of a novel class of dimeric Smac mimetics as potent IAP antagonists resulting in a clinical candidate for the treatment of cancer (AZD5582)” (J Med Chem, 2013).
Calls of active or inactive are those of the source. The rule behind the calls is not given here.

Experiments:
[1] = Aqueous solubility of the compound at pH 4 to 6; format: physicochemical
[2] = tested on: MDA-MB-231; assay: Induction of apoptosis in human MDA-MB-231 cells assessed as cell death at 0.5 to 1.5 nM preincubated for 1 to 3 hrs followed by compound-washout measured after 72 hrs by MTS assay; format: functional, cell-based
Procedure, shortened: (§1)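 MDA-MB-231 cells were exposed to increasing compound concentrations for 1 or 3 h, rinsed, then given drug-free medium. Active caspase-3 per well was read at 24 h total. Survival was measured by MTS at 72 h total; 0% survival means complete cell death.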

[3] = target: T1, E3 ubiquitin-protein ligase XIAP (Homo sapiens, UniProt P98170); assay: Inhibition of XIAP-caspase-9 interaction in human MDA-MB-231 cells at 1 uM after 4 hrs by immunoprecipitation assay; format: cell-based
T1 sequence (P98170 whole entry): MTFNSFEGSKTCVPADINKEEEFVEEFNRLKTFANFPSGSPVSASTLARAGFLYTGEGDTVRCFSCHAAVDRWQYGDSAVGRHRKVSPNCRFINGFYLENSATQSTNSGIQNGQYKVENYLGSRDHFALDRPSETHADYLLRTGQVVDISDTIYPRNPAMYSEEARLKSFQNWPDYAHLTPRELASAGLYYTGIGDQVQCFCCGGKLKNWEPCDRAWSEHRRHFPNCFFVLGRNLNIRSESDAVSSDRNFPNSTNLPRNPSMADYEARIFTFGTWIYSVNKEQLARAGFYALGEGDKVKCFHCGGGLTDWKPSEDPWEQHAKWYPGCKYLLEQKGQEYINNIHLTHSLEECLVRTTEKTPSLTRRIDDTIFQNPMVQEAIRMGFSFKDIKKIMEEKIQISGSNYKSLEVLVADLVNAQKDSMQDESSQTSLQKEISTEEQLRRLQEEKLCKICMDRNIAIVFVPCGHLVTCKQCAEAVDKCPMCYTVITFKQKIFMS
Procedure, shortened: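 MDA-MB-231 cells were left untreated or exposed to 1 μM compound for 4 h. Caspase-9 was immunoprecipitated from the lysates, and caspase-9–XIAP complexes were detected by blotting.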

[4] = tested on: BT-549; assay: Growth inhibition of human BT549 cells; format: functional, cell-based
[5] = target: T1, E3 ubiquitin-protein ligase XIAP; assay: Binding affinity to XIAP in human MDA-MB-231 cells assessed as effect on protein level at 0.1 to 100 nM after 4 hrs by Western blotting analysis; format: cell-based
Procedure, shortened: (§2)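 MDA-MB-231 cells were treated with a range of compound concentrations. IAP protein levels were assessed by western blot: cIAP2 after 1 h, XIAP after 4 h.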

[6] = tested on: MIA PaCa-2; assay: Growth inhibition of human MIAPaCa2 cells; format: functional, cell-based
[7] = tested on: MDA-MB-231; assay: Antitumor activity against human MDA-MB-231 cells xenografted in CB17 SCID mouse assessed as tumor growth inhibition at 0.1 to 3 mg/kg, iv administered once a week for 2 weeks measured twice a week for 78 days; format: functional, organism-based
Procedure, shortened: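 MDA-MB-231 tumors were implanted orthotopically in mice and grown to about 120 mm³ average. Vehicle or compound was then given intravenously once weekly for 2 weeks, at 0.1, 0.5 or 3.0 mg/kg. Tumor volume was measured twice weekly for 78 days and reported as geometric mean ± SE.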

[8] = tested on: Mus musculus; assay: Induction of caspase-3 cleavage in tumor of CB17 SCID mouse xenografted with human MDA-MB-231 cells at 0.05 to 3 mg/kg, iv after 4 to 18 hrs by ELISA; format: functional, organism-based
Procedure, shortened: (§3)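 Mice bearing MDA-MB-231 xenografts received a single intravenous dose. Intratumoral cIAP1 protein and cleaved caspase-3 levels were measured at 4, 6 and 18 h postdose.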

[9] = organism: Homo sapiens; assay: Growth inhibition of human 97-7 cells; format: functional
[10] = tested on: Mus musculus; assay: Induction of cIAP1 degradation in tumor of CB17 SCID mouse xenografted with human MDA-MB-231 cells at 0.05 to 3 mg/kg, iv up to 18 hrs by ELISA; format: functional, organism-based; procedure, shortened: as §3
[11] = tested on: 647-V; assay: Growth inhibition of human 647V cells; format: functional, cell-based
[12] = tested on: MDA-MB-231; assay: Induction of apoptosis in human MDA-MB-231 cells assessed as caspase-3 cleavage at 0.5 to 1.5 nM preincubated for 1 to 3 hrs followed by compound-washout measured after 24 hrs by luciferase reporter gene assay; format: functional, cell-based; procedure, shortened: as §1
[13] = target: T2, Baculoviral IAP repeat-containing protein 3 (Homo sapiens, UniProt Q13489); assay: Binding affinity to cIAP2 in human MDA-MB-231 cells assessed as induction of protein degradation at 0.03 to 1 nM after 1 hr by Western blotting analysis; format: cell-based; procedure, shortened: as §2
T2 sequence (Q13489 whole entry): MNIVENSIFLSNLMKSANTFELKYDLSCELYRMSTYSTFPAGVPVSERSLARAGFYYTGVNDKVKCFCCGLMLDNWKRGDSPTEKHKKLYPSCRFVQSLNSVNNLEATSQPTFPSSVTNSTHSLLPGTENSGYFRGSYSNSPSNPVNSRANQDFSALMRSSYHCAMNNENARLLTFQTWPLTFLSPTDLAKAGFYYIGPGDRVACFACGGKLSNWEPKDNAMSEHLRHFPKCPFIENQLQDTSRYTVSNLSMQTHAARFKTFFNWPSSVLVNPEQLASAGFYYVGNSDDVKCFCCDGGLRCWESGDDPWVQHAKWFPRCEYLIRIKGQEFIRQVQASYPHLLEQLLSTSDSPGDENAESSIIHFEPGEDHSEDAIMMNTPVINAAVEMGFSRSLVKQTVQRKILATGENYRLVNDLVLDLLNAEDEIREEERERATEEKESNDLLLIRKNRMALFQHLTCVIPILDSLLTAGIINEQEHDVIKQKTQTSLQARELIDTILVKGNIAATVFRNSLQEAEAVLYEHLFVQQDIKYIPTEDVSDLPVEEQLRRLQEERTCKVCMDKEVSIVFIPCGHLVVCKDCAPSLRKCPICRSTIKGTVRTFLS

[14] = target: T3, Baculoviral IAP repeat-containing protein 2 (Homo sapiens, UniProt Q13490); assay: Binding affinity to cIAP1 in human MDA-MB-231 cells assessed as induction of protein degradation after 1 hr by Western blotting analysis; format: cell-based
T3 sequence (Q13490 whole entry): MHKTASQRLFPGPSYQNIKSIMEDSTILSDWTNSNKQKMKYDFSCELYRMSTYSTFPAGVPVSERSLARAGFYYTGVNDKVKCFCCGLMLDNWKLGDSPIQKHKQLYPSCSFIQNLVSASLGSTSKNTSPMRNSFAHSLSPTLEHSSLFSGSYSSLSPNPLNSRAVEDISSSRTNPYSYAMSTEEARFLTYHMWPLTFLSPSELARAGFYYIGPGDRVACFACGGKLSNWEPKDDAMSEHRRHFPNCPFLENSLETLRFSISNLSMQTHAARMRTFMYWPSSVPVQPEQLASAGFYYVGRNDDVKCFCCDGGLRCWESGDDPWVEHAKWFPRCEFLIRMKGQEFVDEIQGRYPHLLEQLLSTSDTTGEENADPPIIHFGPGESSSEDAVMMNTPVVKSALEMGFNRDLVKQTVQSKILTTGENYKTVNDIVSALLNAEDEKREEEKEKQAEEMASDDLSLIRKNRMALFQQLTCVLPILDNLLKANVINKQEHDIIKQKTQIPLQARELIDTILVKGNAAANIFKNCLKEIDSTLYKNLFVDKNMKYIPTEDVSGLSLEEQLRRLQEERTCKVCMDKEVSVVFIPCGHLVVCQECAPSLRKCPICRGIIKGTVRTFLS

[15] = Chemical stability of the compound assessed as amide hydrolysis at pH 1; format: physicochemical; settings: buffer
[16] = Photostability of the compound; format: physicochemical
[17] = target: T1, E3 ubiquitin-protein ligase XIAP; assay: Displacement of AbuRPFK-5FAM from GST-tagged XIAP BIR2 domain ([…] to P260) (unknown origin) after 20 mins by fluorescence polarization assay
Procedure, shortened: (§4)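 Competitive fluorescence polarization binding assay. Measures displacement of a 5-carboxyfluorescein-tagged synthetic peptide from the AVPI groove of the isolated BIR domain.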

[18] = target: T3, Baculoviral IAP repeat-containing protein 2; assay: Displacement of AbuRPFK-5FAM from GST-tagged cIAP1 BIR3 domain (L250 to G350) (unknown origin) after 20 mins by fluorescence polarization assay; procedure, shortened: as §4
[19] = Elimination half life in Han Wistar rat at 0.5 mg/kg, iv by LC-MS/MS analysis; format: ADME, organism-based; set-up: dose 0.5 mg/kg, route intravenous; settings: in vivo, read-out: beta t1/2 (converted)
Procedure, shortened: (§5)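 Rat PK after a single intravenous bolus. Parameters derived from plasma levels: total plasma clearance, steady-state volume of distribution, half-life and AUC.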

[20] = target: T1, E3 ubiquitin-protein ligase XIAP; assay: Displacement of AbuRPFK-5FAM from GST-tagged XIAP BIR3 domain (N252 to E350) (unknown origin) after 20 mins by fluorescence polarization assay; procedure, shortened: as §4
[21] = Volume of distribution at steady state in Han Wistar rat at 0.5 mg/kg, iv by LC-MS/MS analysis; format: ADME, organism-based; set-up: dose 0.5 mg/kg, route intravenous; settings: in vivo, read-out: Vdss; procedure, shortened: as §5
[22] = tested on: MDA-MB-231; assay: Antiproliferative activity against human MDA-MB-231 cells assessed as growth inhibition after 48 hrs by Alamar Blue assay; format: functional; settings: MDA-MB-231, 48 h
[23] = Hydrolytic stability of the compound at pH 4 to 6; format: physicochemical; settings: buffer
[24] = AUC in Han Wistar rat at 0.5 mg/kg, iv by LC-MS/MS analysis; format: ADME, organism-based; set-up: dose 0.5 mg/kg, route intravenous; settings: plasma; procedure, shortened: as §5
[25] = target: T2, Baculoviral IAP repeat-containing protein 3; assay: Displacement of AbuRPFK-5FAM from GST-tagged cIAP2 BIR3 domain (I235 to A336) (unknown origin) after 20 mins by fluorescence polarization assay; procedure, shortened: as §4
[26] = Apparent permeability from apical to basolateral side in human Caco2 cells; format: ADME, cell-based; settings: Caco-2
[27] = Chemical stability of the compound assessed as amide hydrolysis at pH >8; format: physicochemical
[28] = Total plasma clearance in Han Wistar rat at 0.5 mg/kg, iv by LC-MS/MS analysis; format: ADME, organism-based; set-up: dose 0.5 mg/kg, route intravenous; procedure, shortened: as §5
[29] = target: T3, Baculoviral IAP repeat-containing protein 2; assay: Binding affinity to cIAP1 in human MDA-MB-231 cells assessed as induction of protein degradation after 1 hr by ELISA; format: cell-based
[30] = Elimination half life in Han Wistar rat at 0.8 mg/kg, iv by LC-MS/MS analysis; format: ADME, organism-based; set-up: dose 0.8 mg/kg, route intravenous; settings: in vivo, read-out: beta t1/2 (converted); procedure, shortened: as §5
[31] = Total plasma clearance in Han Wistar rat at 0.8 mg/kg, iv by LC-MS/MS analysis; format: ADME, organism-based; set-up: dose 0.8 mg/kg, route intravenous; procedure, shortened: as §5
[32] = AUC in Han Wistar rat at 0.8 mg/kg, iv by LC-MS/MS analysis; format: ADME, organism-based; set-up: dose 0.8 mg/kg, route intravenous; settings: plasma; procedure, shortened: as §5
[33] = Volume of distribution at steady state in Han Wistar rat at 0.8 mg/kg, iv by LC-MS/MS analysis; format: ADME, organism-based; set-up: dose 0.8 mg/kg, route intravenous; settings: in vivo, read-out: Vdss; procedure, shortened: as §5
[34] = Total plasma clearance in Han Wistar rat at 1 mg/kg, iv by LC-MS/MS analysis; format: ADME, organism-based; set-up: dose 1 mg/kg, route intravenous; procedure, shortened: as §5
[35] = AUC in Han Wistar rat at 1 mg/kg, iv by LC-MS/MS analysis; format: ADME, organism-based; set-up: dose 1 mg/kg, route intravenous; settings: plasma; procedure, shortened: as §5
[36] = Volume of distribution at steady state in Han Wistar rat at 1 mg/kg, iv by LC-MS/MS analysis; format: ADME, organism-based; set-up: dose 1 mg/kg, route intravenous; settings: in vivo, read-out: Vdss; procedure, shortened: as §5
[37] = Elimination half life in Han Wistar rat at 1 mg/kg, iv by LC-MS/MS analysis; format: ADME, organism-based; set-up: dose 1 mg/kg, route intravenous; settings: in vivo, read-out: beta t1/2 (converted); procedure, shortened: as §5

CN[C@@H](C)C(=O)N[C@H](C(=O)N1CCC[C@H]1C(=O)N[C@H]1c2ccccc2C[C@H]1OCC#CC#CCO[C@@H]1Cc2ccccc2[C@@H]1NC(=O)[C@@H]1CCCN1C(=O)[C@@H](NC(=O)[C@H](C)NC)C1CCCCC1)C1CCCCC1.Cl.Cl
solubility [1]: > 7000 µg/mL

CN[C@@H](C)C(=O)N[C@H](C(=O)N1CCC[C@H]1C(=O)N[C@H]1c2ccccc2C[C@H]1OCC#CC#CCO[C@@H]1Cc2ccccc2[C@@H]1NC(=O)[C@@H]1CCCN1C(=O)[C@@H](NC(=O)[C@H](C)NC)C1CCCCC1)C1CCCCC1 [listing 1 of 2 here]
Activity [2]: Active | inhibition [3]: Active | growth inhibition (GI) [4]: Active | Activity [5]: inactive | growth inhibition (GI) [6]: Active | TGI [7]: Active | Activity [8]: Active | growth inhibition (GI) [9]: Active | Activity [10]: Active | growth inhibition (GI) [11]: Active | Activity [12]: Active | Activity [13]: Active | Activity [14]: Dose-dependent effect

CN[C@@H](C)C(=O)N[C@H](C(=O)N1CCC[C@H]1C(=O)N[C@H]1c2ccccc2C[C@H]1OCC#CC#CCO[C@@H]1Cc2ccccc2[C@@H]1NC(=O)[C@@H]1CCCN1C(=O)[C@@H](NC(=O)[C@H](C)NC)C1CCCCC1)C1CCCCC1 [listing 2 of 2 here]
Stability [15]: Unstable | Stability [16]: Stable | IC50 [17]: 21 nM | IC50 [18]: 15 nM | half-life [19]: 0.5 h | IC50 [20]: 15 nM | Vd [21]: 0.8 L/kg | GI50 [22]: < 0.06 nM | Stability [23]: Stable | AUC [24]: 166 ng·h/mL | IC50 [25]: 21 nM | Papp A→B [26]: < 0.1 ×10⁻⁶ cm/s | Stability [27]: Unstable | clearance [28]: 50 mL/min/kg | EC50 [29]: 0.1 nM

CN[C@@H](C)C(=O)N[C@H](C(=O)N1CCC[C@H]1C(=O)N[C@H]1c2ccccc2C[C@H]1OCCCCCCO[C@@H]1Cc2ccccc2[C@@H]1NC(=O)[C@@H]1CCCN1C(=O)[C@@H](NC(=O)[C@H](C)NC)C1CCCCC1)C1CCCCC1
half-life [30]: 3.6 h | clearance [31]: 45 mL/min/kg | AUC [32]: 262 ng·h/mL | GI50 [22]: < 0.1 nM | Vd [33]: 1.4 L/kg | EC50 [29]: 0.1 nM

CN[C@@H](C)C(=O)N[C@H](C(=O)N1CCC[C@H]1C(=O)N[C@H]1c2ccccc2C[C@H]1OCCOCCO[C@@H]1Cc2ccccc2[C@@H]1NC(=O)[C@@H]1CCCN1C(=O)[C@@H](NC(=O)[C@H](C)NC)C1CCCCC1)C1CCCCC1
clearance [34]: 80 mL/min/kg | AUC [35]: 206 ng·h/mL | Vd [36]: 1.9 L/kg | half-life [37]: 1.2 h | GI50 [22]: < 0.1 nM | EC50 [29]: 0.6 nM
